In publication PMC9037807 (RSC Advances, 2021):
Where “and” joins values, the source holds several entries; their conditions need not be identical. Equal entries are not always repeated.

Legend:
[1] = molecular target: T1, ovine COX-1 (Ovis aries, UniProt P05979); test: In vitro cyclooxygenase; type: biochemical
T1 sequence (P05979 25-600): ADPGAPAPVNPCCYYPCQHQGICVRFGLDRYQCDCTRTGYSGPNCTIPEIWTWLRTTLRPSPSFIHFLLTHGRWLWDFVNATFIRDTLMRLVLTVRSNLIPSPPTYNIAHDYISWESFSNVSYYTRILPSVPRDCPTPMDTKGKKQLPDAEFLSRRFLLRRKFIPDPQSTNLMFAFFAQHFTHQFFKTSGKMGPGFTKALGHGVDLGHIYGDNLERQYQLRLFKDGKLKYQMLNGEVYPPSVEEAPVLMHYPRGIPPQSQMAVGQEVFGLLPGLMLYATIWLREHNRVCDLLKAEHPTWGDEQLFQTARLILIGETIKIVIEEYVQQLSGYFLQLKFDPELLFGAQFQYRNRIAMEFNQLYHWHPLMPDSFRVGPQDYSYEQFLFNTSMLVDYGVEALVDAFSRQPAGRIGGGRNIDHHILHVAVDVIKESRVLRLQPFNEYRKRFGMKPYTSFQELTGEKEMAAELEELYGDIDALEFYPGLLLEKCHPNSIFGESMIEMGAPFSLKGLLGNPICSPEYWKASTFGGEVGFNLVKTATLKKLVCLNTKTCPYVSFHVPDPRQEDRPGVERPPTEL

[2] = molecular target: T2, ovine COX-2 (Ovis aries, UniProt P79208); test: In vitro cyclooxygenase; type: biochemical; details: for Selectivity index (SI): COX-1 IC50/COX-2 IC50
T2 sequence (P79208 17-603): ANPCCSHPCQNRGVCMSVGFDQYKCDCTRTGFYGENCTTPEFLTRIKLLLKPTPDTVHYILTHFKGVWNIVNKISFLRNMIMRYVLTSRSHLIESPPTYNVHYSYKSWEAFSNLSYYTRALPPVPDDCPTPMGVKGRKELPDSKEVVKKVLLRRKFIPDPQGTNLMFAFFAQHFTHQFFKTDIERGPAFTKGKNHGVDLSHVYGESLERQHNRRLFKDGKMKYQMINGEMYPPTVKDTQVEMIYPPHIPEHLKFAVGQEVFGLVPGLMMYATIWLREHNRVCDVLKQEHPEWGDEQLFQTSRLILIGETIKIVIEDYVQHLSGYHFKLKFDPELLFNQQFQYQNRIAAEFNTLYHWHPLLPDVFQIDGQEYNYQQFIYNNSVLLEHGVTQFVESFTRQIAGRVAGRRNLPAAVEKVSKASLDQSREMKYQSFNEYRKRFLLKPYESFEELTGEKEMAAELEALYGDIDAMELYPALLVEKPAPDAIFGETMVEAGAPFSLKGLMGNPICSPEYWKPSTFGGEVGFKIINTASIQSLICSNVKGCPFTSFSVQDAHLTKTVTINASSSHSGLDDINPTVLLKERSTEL

[3] = system: carrageenan-induced rat paw edema; test: Carrageenan-induced rat paw edema model; type: in vivo; details: 10 mg kg−1 po, n = 4; for Edema inhibition %, 1 h / Edema thickness ± SEM, 1 h: 1 h after carrageenan injection; for Edema inhibition %, 3 h / Edema thickness ± SEM, 3 h: 3 h after carrageenan injection; for Edema inhibition %, 6 h / Edema thickness ± SEM, 6 h: 6 h after carrageenan injection
In short: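 Rats were dosed orally with test compound (10 mg kg−1) in 5% aqueous DMSO (v/v). […] Thirty minutes after dosing, 0.02 ml of 1% carrageenan was injected sub-plantar. Paw thickness was measured 1, 3 and 6 h after injection, and edema inhibition % was calculated from paw thickness.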

[4] = system: rat stomach; test: Ulcerogenic liability; type: in vivo; details: rats sacrificed 4 h after drug administration
[5] = system: rat's stomach; test: Histo-pathological study of glandular and non-glandular stomach; type: in vivo; details: text description

SMILES | IC50 [1] | IC50 [2] | Selectivity index (SI) [2] | Edema inhibition %, 1 h [3] | Edema thickness ± SEM, 1 h [3] | Edema inhibition %, 3 h [3] | Edema thickness ± SEM, 3 h [3] | Edema inhibition %, 6 h [3] | Edema thickness ± SEM, 6 h [3] | Ulcer index, mean [4] | Severity of histopathological lesions of the stomach (in words) [5]
C/C(=N\NC(=O)Cn1c(-c2ccc(S(C)(=O)=O)cc2)nc2cc(Cl)ccc21)c1ccc(Cl)cc1 [12d, (E)-2-(5-Chloro-2-(4-(methylsulfonyl)phenyl)-1H-benzo[d]imidazol-1-yl)-N′-(1-(4-chlorophenyl)ethylidene) acetohydrazide] | 13.2 µM | 0.1 µM | 132 | 89% | 0.286 ± 0.009 mm | 93% | 0.154 ± 0.008 mm | 94.7% and 95% | 0.098 ± 0.005 mm | 1 mm | mild pathological lesions
COc1ccc(/C=N/NC(=O)Cn2c(-c3ccc(S(C)(=O)=O)cc3)nc3cc(C)ccc32)cc1 [11k, (E)-N′-(4-Methoxybenzylidene)-2-(5-methyl-2-(4-(methylsulfonyl)phenyl)-1H-benzo[d]imidazol-1-yl) acetohydrazide] | 12.3 µM | 0.1 µM | 123 | 82% | 0.464 ± 0.014 mm | 92% | 0.189 ± 0.017 mm | 94% | 0.111 ± 0.009 mm | 4.5 mm | mild to moderate lesions
Cc1ccc(-c2cc(C(F)(F)F)nn2-c2ccc(S(N)(=O)=O)cc2)cc1 [Celecoxib, celecoxib, reference compound] | – | – | – | 74% | 0.690 ± 0.017 mm | 94% | 0.142 ± 0.009 mm | 96% | 0.070 ± 0.005 mm | 3.5 mm | mild lesions
COc1ccc2c(c1)c(CC(=O)O)c(C)n2C(=O)c1ccc(Cl)cc1 [Indomethacin, indomethacin, reference compound] | – | – | – | – | – | 96% | 0.083 ± 0.005 mm | 97% | 0.051 ± 0.004 mm | 13 mm | severe lesions
CS(=O)(=O)c1ccc(-c2nc3cc(Cl)ccc3n2CC(=O)N/N=C/c2ccc(F)cc2)cc1 [11h, (E)-N′-(4-Fluorobenzylidene)-2-(5-chloro-2-(4-(methylsulfonyl)phenyl)-1H-benzo[d]imidazol-1-yl) acetohydrazide] | 7.98 µM | 0.22 µM | 36 | 50% | 1.30 ± 0.079 mm | 52% | 1.063 ± 0.020 mm | 60% | 0.754 ± 0.026 mm | – | –
CS(=O)(=O)c1ccc(-c2nc3ccccc3n2CC(=O)N/N=C/c2ccc(Cl)cc2)cc1 [11b, (E)-N′-(4-Chlorobenzylidene)-2-(2-(4-(methylsulfonyl)phenyl)-1H-benzo[d]imidazol-1-yl) acetohydrazide] | 13.4 µM | 0.1 µM | 134 | 86% | 0.357 ± 0.012 mm | 93% | 0.155 ± 0.002 mm | 95% | 0.094 ± 0.006 mm | 0.83 mm | mild pathological lesions
C/C(=N\NC(=O)Cn1c(-c2ccc(S(C)(=O)=O)cc2)nc2ccccc21)c1ccc(Cl)cc1 [12b, (E)-N′-(1-(4-Chlorophenyl)ethylidene)-2-(2-(4-(methylsulfonyl)phenyl)-1H-benzo[d]imidazol-1-yl) acetohydrazide] | 12.5 µM | 0.1 µM | 125 | 80% | 0.522 ± 0.009 mm | 89% | 0.240 ± 0.014 mm | 95% | 0.104 ± 0.005 mm | – | –
Cc1ccc2c(c1)nc(-c1ccc(S(C)(=O)=O)cc1)n2CC(=O)N/N=C/c1ccc(Cl)cc1 [11j, (E)-N′-(4-Chlorobenzylidene)-2-(5-methyl-2-(4-(methylsulfonyl)phenyl)-1H-benzo[d]imidazol-1-yl) acetohydrazide] | 11.2 µM | 0.11 µM | 102 | 81% | 0.505 ± 0.022 mm | 91% | 0.194 ± 0.018 mm | 93% | 0.129 ± 0.008 mm | – | –
COc1ccc(/C=N/NC(=O)Cn2c(-c3ccc(S(C)(=O)=O)cc3)nc3cc(Cl)ccc32)cc1 [11g, (E)-N′-(4-Methoxybenzylidene)-2-(5-chloro-2-(4-(methylsulfonyl)phenyl)-1H-benzo[d]imidazol-1-yl) acetohydrazide] | 8.74 µM | 0.13 µM | 67 | 61% | 1.017 ± 0.007 mm | 65% | 0.785 ± 0.018 mm | 78% | 0.410 ± 0.018 mm | – | –
